≈ marks a conversion by molar mass, not a printed value.
What was measured:
Staphylococcus aureus [1] = experiment: Antibacterial activity against Staphylococcus aureus ATCC 29213 by broth liquid microdilution method; type: functional
Method in brief: (§1)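 Isolates were identified on an automated MicroScan WalkAway 96 system. Susceptibility was tested by broth microdilution following CLSI guidelines. MIC was taken as the lowest concentration giving complete inhibition of bacterial growth. S. aureus ATCC 29213 served as the control strain.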

Staphylococcus aureus [2] = experiment: Antibacterial activity against methicillin-resistant Staphylococcus aureus by broth liquid microdilution method; type: functional; method in brief: as §1
Staphylococcus aureus [3] = experiment: Antibacterial activity against methicillin-sensitive Staphylococcus aureus by broth liquid microdilution method; type: functional; method in brief: as §1
Enterococcus faecalis [4] = experiment: Antibacterial activity against linezolid-resistant Enterococcus faecalis by broth liquid microdilution method; type: functional; method in brief: as §1
Enterococcus faecium [5] = experiment: Antibacterial activity against vancomycin-resistant Enterococcus faecium by broth liquid microdilution method; type: functional; method in brief: as §1
Staphylococcus aureus [6] = experiment: Antibacterial activity against methicillin-resistant Staphylococcus aureus clinical isolates by broth liquid microdilution method; type: functional; method in brief: as §1
Staphylococcus aureus [7] = experiment: Antibacterial activity against methicillin-sensitive Staphylococcus aureus clinical isolates by broth liquid microdilution method; type: functional; method in brief: as §1
Enterococcus faecium [8] = experiment: Antibacterial activity against vancomycin-resistant Enterococcus faecium clinical isolates by broth liquid microdilution method; type: functional; method in brief: as §1
Enterococcus faecalis [9] = experiment: Antibacterial activity against linezolid-resistant Enterococcus faecalis clinical isolates by broth liquid microdilution method; type: functional; method in brief: as §1
[10] = biological target: T1, MAO-A (amine oxidase [flavin-containing] A) (Homo sapiens, UniProt P21397); experiment: Inhibition of recombinant human MAOA expressed in baculovirus infected Sf9 insect cells at 30 uM using luciferin derived substrate pretreated for 15 mins followed by substrate addition and measured after 60 mins by luminescence assay relative to control; settings: probe luciferin derived substrate
T1 sequence (P21397 whole entry): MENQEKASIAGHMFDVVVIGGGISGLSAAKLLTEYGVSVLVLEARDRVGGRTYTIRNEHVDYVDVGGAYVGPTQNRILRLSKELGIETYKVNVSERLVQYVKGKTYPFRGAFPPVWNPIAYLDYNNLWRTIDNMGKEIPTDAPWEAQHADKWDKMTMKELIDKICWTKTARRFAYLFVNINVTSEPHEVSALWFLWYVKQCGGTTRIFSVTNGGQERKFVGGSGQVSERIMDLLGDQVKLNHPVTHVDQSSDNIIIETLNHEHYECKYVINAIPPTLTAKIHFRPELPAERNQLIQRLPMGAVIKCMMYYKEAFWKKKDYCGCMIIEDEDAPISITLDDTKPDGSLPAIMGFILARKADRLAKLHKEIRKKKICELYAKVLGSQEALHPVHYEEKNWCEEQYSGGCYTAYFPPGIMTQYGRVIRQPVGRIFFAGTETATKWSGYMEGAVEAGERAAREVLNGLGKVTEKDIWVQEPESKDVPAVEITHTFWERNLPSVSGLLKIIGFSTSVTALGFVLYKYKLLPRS
Method in brief: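 Human recombinant MAO-A with MAO-Glo luminescent kit. Compounds in DMSO (final 1% DMSO) preincubated with enzyme 15 min at room temperature, then luciferin derivative substrate added and reacted 60 min at room temperature. Luciferase detection reagent added for 20 min before luminescence read. Buffer replacing enzyme served as 100% inhibition control and DMSO as no-inhibition control; percent inhibition calculated against both.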

HepG2 = experiment: Cytotoxicity against human HepG2 cells after 48 hrs by MTT assay; type: cell-based; settings: HepG2, 48 h
Method in brief: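 HepG2 cells grown in RPMI1640 with 10% FBS; about 4×10⁴ cells per well seeded in MEM, incubated 24 h at 37 ℃ in 5% CO₂, then exposed to compounds at indicated final concentrations for 48 h. MTT added (final 0.5 mg/mL) for 4 h at 37 ℃, formazan dissolved in DMSO, absorbance read at 492 nm. Triplicate runs; IC50 as mean ± SD.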

[11] = Half life in human liver microsomes at 1.5 uM in presence of NADPH by LC-MS analysis; type: ADME, microsome
Method in brief: (§2)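 Human liver microsomes with 1.5 µM compound in a 0.75 mg/mL microsome mix were pre-warmed at 37 °C for 5 min. Reaction started with NADPH (6 mM stock). Samples were quenched with acetonitrile plus internal standard at 0, 5, 15, 30 and 45 min, then read by LC/MS, in duplicate. T1/2 = ln(2)/k from the log-linear slope; Clint derived from T1/2; % remaining read at 45 min.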

[12] = Intrinsic clearance in human liver microsomes at 1.5 uM pretreated for 5 mins followed by NADPH addition measured after 5 to 45 mins by LC-MS analysis; type: ADME, microsome; settings: read-out: CLH; method in brief: as §2
[13] = Stability in human liver microsomes assessed as parent compound remaining at 1.5 uM pretreated for 5 mins followed by NADPH addition measured after 45 mins by LC-MS analysis; type: ADME, microsome; settings: read-out: Stability; method in brief: as §2
Staphylococcus aureus [14] = experiment: Potency index, ratio of linezolid MIC to test compound MIC for Staphylococcus aureus ATCC 29213; type: functional
Method in brief: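 MIC by broth microdilution per CLSI guidelines, taken as the lowest concentration giving complete growth inhibition; isolates identified on MicroScan WalkAway 96; S. aureus ATCC29213 used as control strain. Index expressed as linezolid MIC divided by test compound MIC.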

Staphylococcus aureus [15] = experiment: Potency index, ratio of linezolid MIC to test compound MIC for methicillin-sensitive Staphylococcus aureus; type: functional

SMILES | MIC (Staphylococcus aureus [1]) [µg/mL] | MIC (Staphylococcus aureus [2]) [µg/mL] | MIC (Staphylococcus aureus [3]) [µg/mL] | MIC (Enterococcus faecalis [4]) [µg/mL] | MIC (Enterococcus faecium [5]) [µg/mL] | MIC50 (Staphylococcus aureus [6]) [µg/mL] | MIC90 (Staphylococcus aureus [6]) [µg/mL] | MIC (Staphylococcus aureus [7]) [µg/mL] | MIC50 (Staphylococcus aureus [7]) [µg/mL] | MIC90 (Staphylococcus aureus [7]) [µg/mL] | MIC (Enterococcus faecium [8]) [µg/mL] | MIC50 (Enterococcus faecium [8]) [µg/mL] | MIC90 (Enterococcus faecium [8]) [µg/mL] | MIC (Enterococcus faecalis [9]) [µg/mL] | MIC50 (Enterococcus faecalis [9]) [µg/mL] | MIC90 (Enterococcus faecalis [9]) [µg/mL] | inhibition at 1 h, 30 µM [10] [%] | IC50 (HepG2) [µM] | half-life at 1.5 µM [11] [h] | remaining at 0.75 h, 1.5 µM [13] [%] | also measured
CC(=O)NC[C@H]1CN(c2ccc(-c3ccc(/C=N/N4CCN(C(=O)CO)CC4)cc3)c(F)c2)C(=O)O1 | 0.0675 (≈ 0.136 µM) | 0.0675 (≈ 0.136 µM) | 0.0675 (≈ 0.136 µM) | 0.0675 (≈ 0.136 µM) | 0.0675 (≈ 0.136 µM) | 0.0625 (≈ 0.126 µM) | 0.125 (≈ 0.251 µM) | 0.0625 to 0.125 (≈ 0.126 to 0.251 µM) | 0.0625 (≈ 0.126 µM) | 0.125 (≈ 0.251 µM) | 0.0625 to 0.5 (≈ 0.126 to 1 µM) | 0.125 (≈ 0.251 µM) | 0.25 (≈ 0.502 µM) | 0.0625 to 0.125 (≈ 0.126 to 0.251 µM) | 0.125 (≈ 0.251 µM) | 0.25 (≈ 0.502 µM) | 80 | 4.66 | 11.1 | 93.9 | CLint scaled at 1.5 µM [12]: 2.62 mL/min/kg
CC(=O)NC[C@H]1CN(c2ccc(-c3ccc(/C=N/N4CCN(C)CC4)cc3)c(F)c2)C(=O)O1 | 0.0675 (≈ 0.149 µM) | 0.0675 (≈ 0.149 µM) | 0.0675 (≈ 0.149 µM) | 0.0675 (≈ 0.149 µM) | 0.0675 (≈ 0.149 µM) | 0.0625 (≈ 0.138 µM) | 0.125 (≈ 0.276 µM) | 0.0625 to 0.25 (≈ 0.138 to 0.551 µM) | 0.0625 (≈ 0.138 µM) | 0.125 (≈ 0.276 µM) | 0.0625 to 0.5 (≈ 0.138 to 1.1 µM) | 0.25 (≈ 0.551 µM) | 0.5 (≈ 1.1 µM) | 0.0625 to 0.25 (≈ 0.138 to 0.551 µM) | 0.125 (≈ 0.276 µM) | 0.125 (≈ 0.276 µM) | 71 | 0.82 | 1.21 | 64.7 | Ratio (Staphylococcus aureus [14]): 15 - 30; Ratio (Staphylococcus aureus [15]): 15 - 30; CLint scaled at 1.5 µM [12]: 23.9 mL/min/kg
CC(=O)NC[C@H]1CN(c2ccc(N3CCOCC3)c(F)c2)C(=O)O1 [LINEZOLID] | 1 (≈ 2.96 µM) | 1 (≈ 2.96 µM) | 1 (≈ 2.96 µM) | > 16 | 2 (≈ 5.93 µM) | 2 (≈ 5.93 µM) | 4 (≈ 11.9 µM) | 1 to 2 (≈ 2.96 to 5.93 µM) | 2 (≈ 5.93 µM) | 2 (≈ 5.93 µM) | 1 to 4 (≈ 2.96 to 11.9 µM) | 2 (≈ 5.93 µM) | 4 (≈ 11.9 µM) | > 16 | > 16 | > 16 | 74 | > 25 | – | 104 | MIC (Staphylococcus aureus [6]): 1 to 4 µg/mL (≈ 2.96 to 11.9 µM)
CC(=O)NC[C@H]1CN(c2ccc(-c3ccc(/C=N/N4CCSCC4)cc3)c(F)c2)C(=O)O1 | 0.0675 (≈ 0.148 µM) | 0.0675 (≈ 0.148 µM) | 0.0675 (≈ 0.148 µM) | 0.0675 (≈ 0.148 µM) | 0.0675 (≈ 0.148 µM) | 0.125 (≈ 0.274 µM) | 0.25 (≈ 0.548 µM) | 0.0625 to 0.25 (≈ 0.137 to 0.548 µM) | 0.125 (≈ 0.274 µM) | 0.25 (≈ 0.548 µM) | 0.0625 to 0.5 (≈ 0.137 to 1.1 µM) | 0.15 (≈ 0.329 µM) | 0.5 (≈ 1.1 µM) | 0.0625 to 0.25 (≈ 0.137 to 0.548 µM) | 0.125 (≈ 0.274 µM) | 0.5 (≈ 1.1 µM) | 81 | – | – | – | Ratio (Staphylococcus aureus [14]): 15 - 30; Ratio (Staphylococcus aureus [15]): 15 - 30

Reference: ChEMBL document CHEMBL4265926, “Synthesis and antibacterial activity evaluation of novel biaryloxazolidinone analogues containing a hydrazone moiety as promising antibacterial agents” (Eur J Med Chem, 2018)
